# Laboratory results reported in ChEMBL document CHEMBL5705905, “Pharmacological targeting of kinases MST1 and MST2 augments tissue repair and regeneration” (Sci Transl Med, 2016).
# Calls of active or inactive are those of the source. No cut-off for these calls is given here.
# What was measured:
# [1] = target: Platelet-derived growth factor receptor alpha (Homo sapiens) (UniProt P16234); assay: Inhibition of PDGFRalpha (unknown origin) assessed as remaining activity at 1 uM by Kinome scan method relative to control
# Procedure, shortened: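 KINOMEscan active-site competition binding assay at 1 μM against 468 kinases. Ctrl% = (test − positive control)/(negative control DMSO − positive control) × 100; lower values mean tighter binding.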
# [2] = target: Serine/threonine-protein kinase Nek10 (Homo sapiens) (UniProt Q6ZWH5); assay: Inhibition of NEK10 (unknown origin) assessed as remaining activity at 1 uM by Kinome scan method relative to control
# [3] = test system: Mast/stem cell growth factor receptor Kit (Homo sapiens), P10721 [L576P]; assay: Inhibition of KIT L576P mutant (unknown origin) assessed as remaining activity at 1 uM by Kinome scan method relative to control
# [4] = target: Glycogen synthase kinase-3 beta (Homo sapiens) (UniProt P49841); assay: Inhibition of GSK3beta (unknown origin) assessed as remaining activity at 1 uM by Kinome scan method relative to control
# [5] = target: Mitogen-activated protein kinase 14 (Homo sapiens) (UniProt Q16539); assay: Inhibition of P38alpha (unknown origin) assessed as remaining activity at 1 uM by Kinome scan method relative to control
# [6] = AUC (0 to infinity) in male Sprague-Dawley rat at 5 mg/kg, iv measured for 24 hrs by LC-MS/MS analysis; type: ADME, organism-based; conditions: in vivo
# Procedure, shortened: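 Sprague-Dawley rats, single intravenous or oral dose. Parameters (half-life, AUC, bioavailability) reported in a supplementary table.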
# [7] = target: Mitogen-activated protein kinase kinase kinase 7 (Homo sapiens) (UniProt O43318); assay: Inhibition of TAK1 (unknown origin) assessed as remaining activity at 1 uM by Kinome scan method relative to control
# Mus musculus [8] = assay: Protection against CCl4-induced mouse assessed as low level in collagen deposition at 1 mg/kg, ip administration daily for 10 days by Sirius Red staining; type: functional, organism-based; conditions: Liver, time 10.0 day
# Mus musculus [9] = assay: Protection against APAP induced liver injury in mouse assessed as decrease in mortality rate at 1 mg/kg, ip administered at 2.5 hrs; type: functional, organism-based
# [10] = target: SRSF protein kinase 3 (Homo sapiens) (UniProt Q9UPE1); assay: Inhibition of SRPK3 (unknown origin) assessed as remaining activity at 1 uM by Kinome scan method relative to control
# [11] = target: Fibroblast growth factor receptor 1 (Homo sapiens) (UniProt P11362); assay: Inhibition of FGFR1 (unknown origin) assessed as remaining activity at 1 uM by Kinome scan method relative to control
# [12] = target: RAC-alpha serine/threonine-protein kinase (Homo sapiens) (UniProt P31749); assay: Inhibition of AKT1 (unknown origin) assessed as remaining activity at 1 uM by Kinome scan method relative to control
# Procedure, shortened: (§1)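 Active-site-dependent competition-binding (KINOMEscan) panel of 468 kinases, test compound at 1 μM (from a 10 mM DMSO stock). Read-out is ctrl% = (test signal − positive control signal)/(negative control signal − positive control signal) × 100. DMSO is the negative control (100%) and a control compound is the positive control (0%). Lower ctrl% means tighter binding.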
# [13] = target: Dual specificity mitogen-activated protein kinase kinase 1 (Homo sapiens) (UniProt Q02750); assay: Inhibition of MEK1 (unknown origin) assessed as remaining activity at 1 uM by Kinome scan method relative to control
# Aurora kinase B = Aurora kinase B (Homo sapiens, UniProt Q96GD4); assay: Inhibition of AURKB (unknown origin) assessed as remaining activity at 1 uM by Kinome scan method relative to control; procedure, shortened: as §1
# [14] = target: Myosin light chain kinase (Homo sapiens) (UniProt Q32MK0); assay: Inhibition of MLCK (unknown origin) assessed as remaining activity at 1 uM by Kinome scan method relative to control
# [15] = target: Ribosomal protein S6 kinase alpha-1 (Homo sapiens) (UniProt Q15418); assay: Inhibition of N-terminal kinase domain RSK1 (unknown origin) assessed as remaining activity at 1 uM by Kinome scan method relative to control
# [16] = target: Serine/threonine-protein kinase PLK1 (Homo sapiens) (UniProt P53350); assay: Inhibition of PLK1 (unknown origin) assessed as remaining activity at 1 uM by Kinome scan method relative to control
# [17] = target: Serine/threonine-protein kinase N2 (Homo sapiens) (UniProt Q16513); assay: Inhibition of PKN2 (unknown origin) assessed as remaining activity at 1 uM by Kinome scan method relative to control
# [18] = Acute toxicity in wild-type mouse assessed as cell proliferation in liver at 3 mg/kg,ip administrated daily for 7 days by Ki67 staining; type: organism-based; conditions: in vivo, 168 h, time 7 day
# Procedure, shortened: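 Wild-type mice received vehicle or 3 mg/kg i.p. daily for 7 days. Ki67 staining of sections from various tissues with quantification of positive cells, n = 6; means ± SD, Student's t test. Daily weights, physical activity and serum chemistry were also monitored.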
# [19] = target: Uncharacterized serine/threonine-protein kinase SBK3 (Homo sapiens) (UniProt P0C264); assay: Inhibition of SgK110 (unknown origin) assessed as remaining activity at 1 uM by Kinome scan method relative to control
# Mus musculus [20] = assay: Protection against human hepatocyte transplanted FRG mouse assessed as increase in FAH level at 1 mg/kg, ip administrated once a daily for 28 days by H&E staining based immunohistochemical analysis; type: functional, organism-based; conditions: Liver, time 28.0 day
# [21] = target: Non-receptor tyrosine-protein kinase TYK2 (Homo sapiens, UniProt P29597); assay: Inhibition of TYK2 JH2 domain (unknown origin) assessed as remaining activity at 1 uM by Kinome scan method relative to control
# [22] = target: Cyclin-dependent kinase 2 homolog (Plasmodium falciparum (isolate K1 / Thailand)) (UniProt Q07785); assay: Inhibition of Plasmodium falciparum PK5 assessed as remaining activity at 1 uM by Kinome scan method relative to control
# [23] = Acute toxicity in wild-type mouse assessed as low level in oval cell expansion by at 1 mg/kg,ip administrated daily for 2 months by immunohistochemical staining; type: organism-based; conditions: in vivo, 1460 h
# [24] = target: Serine/threonine-protein kinase 10 (Homo sapiens) (UniProt O94804); assay: Inhibition of LOK (unknown origin) assessed as remaining activity at 1 uM by Kinome scan method relative to control
# [25] = test system: Tyrosine-protein kinase ABL1 (Homo sapiens), P00519 [M351T]; assay: Inhibition of phosphorylated ABL1 M351T mutant (unknown origin) assessed as remaining activity at 1 uM by Kinome scan method relative to control
# [26] = test system: Phosphatidylinositol 4,5-bisphosphate 3-kinase catalytic subunit alpha isoform (Homo sapiens), P42336 [Q546K]; assay: Inhibition of PIK3CA Q546K mutant (unknown origin) assessed as remaining activity at 1 uM by Kinome scan method relative to control
# [27] = target: Inhibitor of nuclear factor kappa-B kinase subunit alpha (Homo sapiens) (UniProt O15111); assay: Inhibition of IKK-alpha (unknown origin) assessed as remaining activity at 1 uM by Kinome scan method relative to control
# HepG2 = assay: Induction of apoptosis in human HepG2 cells overexpressing MST2 assessed as early apoptosis cells at 3 uM by annexinV staining (Rvb =13.6 %); type: functional
# Sequence of Glycogen synthase kinase-3 beta (Homo sapiens) (P49841 whole entry, looked up): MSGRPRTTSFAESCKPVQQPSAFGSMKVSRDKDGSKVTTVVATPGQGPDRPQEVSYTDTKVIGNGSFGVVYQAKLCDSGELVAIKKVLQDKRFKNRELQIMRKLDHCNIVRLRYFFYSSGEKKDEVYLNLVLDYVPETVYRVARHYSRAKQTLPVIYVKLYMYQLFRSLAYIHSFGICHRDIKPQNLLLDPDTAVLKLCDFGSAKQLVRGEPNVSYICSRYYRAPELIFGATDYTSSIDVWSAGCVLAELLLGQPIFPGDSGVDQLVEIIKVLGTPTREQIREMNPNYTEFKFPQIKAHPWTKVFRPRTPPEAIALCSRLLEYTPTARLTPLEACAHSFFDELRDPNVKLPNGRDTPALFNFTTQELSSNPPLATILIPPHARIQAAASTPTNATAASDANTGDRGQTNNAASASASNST
# Sequence of Phosphatidylinositol 4,5-bisphosphate 3-kinase catalytic subunit alpha isoform (Homo sapiens), P42336 [Q546K] (P42336 whole entry Q546K, canonical isoform): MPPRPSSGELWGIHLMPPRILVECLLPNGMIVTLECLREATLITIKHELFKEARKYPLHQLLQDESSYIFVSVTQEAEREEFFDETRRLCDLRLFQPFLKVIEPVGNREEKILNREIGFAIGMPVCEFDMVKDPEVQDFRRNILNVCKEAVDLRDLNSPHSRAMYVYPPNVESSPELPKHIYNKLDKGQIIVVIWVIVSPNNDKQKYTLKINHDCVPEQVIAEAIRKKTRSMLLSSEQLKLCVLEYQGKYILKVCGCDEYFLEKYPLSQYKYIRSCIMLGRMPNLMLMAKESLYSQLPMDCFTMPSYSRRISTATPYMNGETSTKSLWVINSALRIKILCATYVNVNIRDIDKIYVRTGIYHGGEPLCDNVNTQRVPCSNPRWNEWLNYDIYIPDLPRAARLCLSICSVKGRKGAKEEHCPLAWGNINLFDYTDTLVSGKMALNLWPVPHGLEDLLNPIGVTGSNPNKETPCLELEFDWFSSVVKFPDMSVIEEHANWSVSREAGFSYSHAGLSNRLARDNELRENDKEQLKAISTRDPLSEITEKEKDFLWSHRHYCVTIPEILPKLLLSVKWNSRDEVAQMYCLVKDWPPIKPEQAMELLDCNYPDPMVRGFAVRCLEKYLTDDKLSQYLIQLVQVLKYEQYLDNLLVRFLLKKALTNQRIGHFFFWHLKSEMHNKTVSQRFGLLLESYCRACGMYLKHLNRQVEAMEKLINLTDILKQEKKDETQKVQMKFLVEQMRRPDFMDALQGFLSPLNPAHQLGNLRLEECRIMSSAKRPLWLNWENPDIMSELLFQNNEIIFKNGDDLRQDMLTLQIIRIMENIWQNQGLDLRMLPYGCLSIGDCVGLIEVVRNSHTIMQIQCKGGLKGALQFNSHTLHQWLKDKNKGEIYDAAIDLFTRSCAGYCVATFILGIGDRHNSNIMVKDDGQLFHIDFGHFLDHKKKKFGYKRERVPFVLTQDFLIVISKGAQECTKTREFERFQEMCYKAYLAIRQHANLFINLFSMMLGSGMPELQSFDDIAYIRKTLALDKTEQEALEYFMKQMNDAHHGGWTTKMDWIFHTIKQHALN
# Sequence of Inhibitor of nuclear factor kappa-B kinase subunit alpha (Homo sapiens) (O15111 whole entry): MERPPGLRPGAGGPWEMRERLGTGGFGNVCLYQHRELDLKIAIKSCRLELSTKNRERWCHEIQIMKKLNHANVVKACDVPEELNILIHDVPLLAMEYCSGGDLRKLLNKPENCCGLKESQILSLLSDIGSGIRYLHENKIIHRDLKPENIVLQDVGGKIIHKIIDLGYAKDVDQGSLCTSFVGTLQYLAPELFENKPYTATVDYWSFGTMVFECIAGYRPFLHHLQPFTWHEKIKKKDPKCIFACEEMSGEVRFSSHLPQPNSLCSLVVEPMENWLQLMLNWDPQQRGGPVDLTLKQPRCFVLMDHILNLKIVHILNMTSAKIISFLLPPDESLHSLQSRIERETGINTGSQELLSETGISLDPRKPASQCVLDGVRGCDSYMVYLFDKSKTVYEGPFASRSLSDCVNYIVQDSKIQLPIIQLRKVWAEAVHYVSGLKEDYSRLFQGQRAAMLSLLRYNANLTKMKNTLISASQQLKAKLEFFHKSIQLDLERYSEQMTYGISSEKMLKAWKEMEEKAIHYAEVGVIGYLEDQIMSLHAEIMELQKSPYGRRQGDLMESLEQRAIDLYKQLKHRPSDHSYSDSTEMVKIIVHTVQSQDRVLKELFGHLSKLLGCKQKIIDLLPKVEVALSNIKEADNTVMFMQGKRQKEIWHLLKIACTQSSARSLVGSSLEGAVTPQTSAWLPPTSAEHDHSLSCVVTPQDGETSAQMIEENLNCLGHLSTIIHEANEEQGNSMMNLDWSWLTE
# Sequence of Aurora kinase B (Q96GD4 whole entry): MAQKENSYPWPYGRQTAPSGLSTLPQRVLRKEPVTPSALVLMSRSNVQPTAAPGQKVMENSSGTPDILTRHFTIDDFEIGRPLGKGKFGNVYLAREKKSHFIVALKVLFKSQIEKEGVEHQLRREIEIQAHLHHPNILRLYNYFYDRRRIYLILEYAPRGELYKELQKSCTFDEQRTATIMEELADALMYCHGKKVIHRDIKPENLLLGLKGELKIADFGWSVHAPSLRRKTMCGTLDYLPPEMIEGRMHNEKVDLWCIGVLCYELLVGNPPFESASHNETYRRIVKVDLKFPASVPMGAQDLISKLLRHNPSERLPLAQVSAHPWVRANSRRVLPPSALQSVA
# Sequence of Cyclin-dependent kinase 2 homolog (Plasmodium falciparum (isolate K1 / Thailand)) (Q07785 whole entry): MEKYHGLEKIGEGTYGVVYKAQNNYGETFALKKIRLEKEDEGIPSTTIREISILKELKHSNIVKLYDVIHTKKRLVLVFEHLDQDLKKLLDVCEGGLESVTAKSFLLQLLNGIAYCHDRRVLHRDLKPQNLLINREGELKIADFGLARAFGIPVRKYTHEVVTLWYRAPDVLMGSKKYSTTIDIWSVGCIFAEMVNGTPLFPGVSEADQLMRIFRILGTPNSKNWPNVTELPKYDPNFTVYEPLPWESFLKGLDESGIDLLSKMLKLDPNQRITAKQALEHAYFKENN
# Sequence of Ribosomal protein S6 kinase alpha-1 (Homo sapiens) (Q15418 whole entry, the tested form may be a part): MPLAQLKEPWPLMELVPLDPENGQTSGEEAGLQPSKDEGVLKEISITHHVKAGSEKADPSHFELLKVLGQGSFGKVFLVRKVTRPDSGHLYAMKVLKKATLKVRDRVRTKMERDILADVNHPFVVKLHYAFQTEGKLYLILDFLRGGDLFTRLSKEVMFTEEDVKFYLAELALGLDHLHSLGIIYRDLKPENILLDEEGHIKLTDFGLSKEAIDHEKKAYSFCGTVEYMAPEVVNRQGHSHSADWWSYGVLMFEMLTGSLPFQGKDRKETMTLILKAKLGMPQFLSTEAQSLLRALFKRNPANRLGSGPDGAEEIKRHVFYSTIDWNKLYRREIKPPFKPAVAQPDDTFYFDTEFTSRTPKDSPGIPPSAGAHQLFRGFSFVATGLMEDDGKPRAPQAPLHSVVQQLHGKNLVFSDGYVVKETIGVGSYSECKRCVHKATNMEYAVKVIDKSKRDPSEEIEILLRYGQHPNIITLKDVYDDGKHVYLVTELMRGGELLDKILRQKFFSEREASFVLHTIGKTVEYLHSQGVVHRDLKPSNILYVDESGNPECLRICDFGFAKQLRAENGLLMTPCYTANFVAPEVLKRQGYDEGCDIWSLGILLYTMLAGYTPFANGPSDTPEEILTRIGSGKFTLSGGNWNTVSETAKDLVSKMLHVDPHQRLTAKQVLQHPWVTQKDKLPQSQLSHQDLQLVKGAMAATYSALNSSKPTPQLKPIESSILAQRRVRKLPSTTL
# Sequence of Myosin light chain kinase (Homo sapiens) (Q32MK0 whole entry, the tested form may be a part): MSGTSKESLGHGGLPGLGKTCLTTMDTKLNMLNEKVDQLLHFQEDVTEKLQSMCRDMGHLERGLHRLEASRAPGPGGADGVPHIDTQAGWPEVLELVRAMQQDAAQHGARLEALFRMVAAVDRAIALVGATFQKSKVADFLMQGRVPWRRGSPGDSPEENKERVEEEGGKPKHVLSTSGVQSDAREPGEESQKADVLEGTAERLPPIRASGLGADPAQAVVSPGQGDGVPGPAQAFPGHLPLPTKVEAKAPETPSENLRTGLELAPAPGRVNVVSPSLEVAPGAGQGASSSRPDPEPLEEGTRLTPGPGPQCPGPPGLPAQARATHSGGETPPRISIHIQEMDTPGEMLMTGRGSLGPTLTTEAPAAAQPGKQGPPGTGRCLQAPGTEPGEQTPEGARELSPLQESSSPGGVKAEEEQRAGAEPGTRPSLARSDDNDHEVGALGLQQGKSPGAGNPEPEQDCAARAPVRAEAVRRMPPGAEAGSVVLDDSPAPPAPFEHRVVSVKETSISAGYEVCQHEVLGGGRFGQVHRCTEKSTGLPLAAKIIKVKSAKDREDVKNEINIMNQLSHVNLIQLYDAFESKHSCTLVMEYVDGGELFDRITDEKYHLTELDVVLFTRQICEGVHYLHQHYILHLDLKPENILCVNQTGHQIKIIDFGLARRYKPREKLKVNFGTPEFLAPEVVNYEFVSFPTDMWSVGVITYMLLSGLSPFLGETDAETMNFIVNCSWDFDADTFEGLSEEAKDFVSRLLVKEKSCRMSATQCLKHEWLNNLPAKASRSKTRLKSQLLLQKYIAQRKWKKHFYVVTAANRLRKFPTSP
# Sequence of SRSF protein kinase 3 (Homo sapiens) (Q9UPE1 whole entry): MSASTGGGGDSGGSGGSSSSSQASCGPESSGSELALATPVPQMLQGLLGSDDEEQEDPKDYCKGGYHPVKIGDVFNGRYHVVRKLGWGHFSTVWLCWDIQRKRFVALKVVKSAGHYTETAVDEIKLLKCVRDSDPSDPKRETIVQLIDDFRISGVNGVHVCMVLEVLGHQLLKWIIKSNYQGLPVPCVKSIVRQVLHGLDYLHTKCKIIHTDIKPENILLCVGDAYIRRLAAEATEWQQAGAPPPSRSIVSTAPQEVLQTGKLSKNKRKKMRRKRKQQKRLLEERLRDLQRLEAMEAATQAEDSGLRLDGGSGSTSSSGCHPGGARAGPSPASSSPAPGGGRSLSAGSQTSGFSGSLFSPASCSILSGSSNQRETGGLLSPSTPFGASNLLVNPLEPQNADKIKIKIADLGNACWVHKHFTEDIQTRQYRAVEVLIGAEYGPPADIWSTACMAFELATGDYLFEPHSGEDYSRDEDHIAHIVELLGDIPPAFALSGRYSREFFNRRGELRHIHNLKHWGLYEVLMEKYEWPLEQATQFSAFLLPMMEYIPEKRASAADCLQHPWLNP
smiles,measurement,setting,value
CN1C(=O)c2sccc2N(C)c2nc(Nc3ccc(S(N)(=O)=O)cc3)ncc21,Activity,[1],89%
same,Activity,[2],70%
same,Activity,[3],75%
same,Activity,[4],100%
same,Activity,[5],88%
same,AUC(0-inf),[6],1270 ng·h/mL
same,Activity,[7],71%
same,Activity,Mus musculus [8],Active
same,Activity,Mus musculus [9],Active
same,Activity,[10],100%
same,Activity,[11],88%
same,Activity,[12],100%
same,Activity,[13],91%
same,Activity,Aurora kinase B,3.4%
same,Activity,[14],87%
same,Activity,[15],91%
same,Activity,[16],70%
same,Activity,[17],94%
same,Activity,[18],Non-Toxic
same,Activity,[19],100%
same,Activity,Mus musculus [20],Active
same,Activity,[21],71%
same,Activity,[22],93%
same,Activity,[23],Toxic
same,Activity,[24],100%
same,Activity,[25],5.5%
same,Activity,[26],50%
same,Activity,[27],94%
same,Activity,HepG2,5.12%
